{"data": "Measured values gathered from unrelated publications", "BRAF V600E": "Serine/threonine-protein kinase B-raf (BRAF, Homo sapiens, UniProt P15056, V600E)", "BRAF": "Serine/threonine-protein kinase B-raf (BRAF, Homo sapiens, UniProt P15056)", "note": "Lines come from different studies, so protocols differ."}
{"Compound": "O=C(c1ccc(Nc2ncc(Cl)c(-c3cc4ccccc4s3)n2)cc1)N1CCC(N2CCCC2)CC1", "target": "BRAF V600E", "read-out": "binding", "technique": "competition with immobilised ligand", "concentration": "1 µM", "remaining binding [%]": 56}
{"Compound": "Cc1nc(Cc2cccc(C(F)(F)F)c2)sc1-c1ccc(C(N)=O)nc1", "target": "BRAF V600E", "read-out": "cell-free assay", "technique": "competition with immobilised ligand", "concentration": "1 µM", "remaining binding [%]": 100}
{"Compound": "CN(CCCC(F)(F)F)c1nccc(-c2cnn3ncccc23)n1", "target": "BRAF", "read-out": "binding", "concentration": "1 µM", "remaining binding [%]": 100}
{"Compound": "CNCc1ccccc1-c1csc([C@H](C)Nc2nc(C)nc3cc(OC)c(OC)cc23)c1", "target": "BRAF", "read-out": "cell-free assay", "technique": "competition with immobilised ligand", "concentration": "1 µM", "remaining binding [%]": 97}
{"Compound": "O=C(Nc1c[nH]nc1C(=O)NC1CCNCC1)c1cc(F)cc(F)c1", "target": "BRAF V600E", "read-out": "binding", "technique": "competition with immobilised ligand", "concentration": "1 µM", "remaining binding [%]": 100}
{"Compound": "O=C(NCCCN1CCOCC1)c1ccc(Nc2nccc(-c3cc4ccccc4s3)n2)cc1", "target": "BRAF V600E", "read-out": "binding", "technique": "competition with immobilised ligand", "concentration": "1 µM", "remaining binding [%]": 67}
{"Compound": "C[C@@H]1CCN(c2nccc(-c3cnn4ncccc34)n2)C1", "target": "BRAF", "read-out": "binding", "concentration": "1 µM", "remaining binding [%]": 75}
{"Compound": "Cc1cc(NC(=O)c2cccc(S(F)(F)(F)(F)F)c2)cc(-n2ccn3nc(-c4cccnc4)cc23)c1", "target": "BRAF V600E", "read-out": "cell-free assay", "technique": "competition with immobilised ligand", "concentration": "1 µM", "remaining binding [%]": 24.4}
{"Compound": "O=C(NCC1CCOCC1)c1n[nH]cc1NC(=O)c1c(F)cccc1F", "target": "BRAF", "read-out": "binding", "technique": "competition with immobilised ligand", "concentration": "1 µM", "remaining binding [%]": 93}
{"Compound": "Cc1cnn2ncc(-c3ccnc(N(C)C)n3)c2c1", "target": "BRAF", "read-out": "binding", "concentration": "1 µM", "remaining binding [%]": 82}
{"Compound": "CC(C)(C)c1ccc(-c2nc(CBr)nn2-c2cccc(O)c2)cc1", "target": "BRAF", "read-out": "cell-free assay", "technique": "competition with immobilised ligand", "concentration": "10 µM", "remaining binding [%]": 77}
{"Compound": "c1cncc(-c2cccc(Nc3nccc(NC4CCCCC4)n3)c2)c1", "target": "BRAF V600E", "read-out": "binding", "technique": "competition with immobilised ligand", "concentration": "10 µM", "remaining binding [%]": 52}
{"Compound": "C[C@@H]1CN(c2ccc3ncc(-c4ccc5[nH]nc(C6CC6)c5c4)n3n2)C[C@H](C)O1", "target": "BRAF", "read-out": "binding", "technique": "competition with immobilised ligand", "concentration": "50 nM", "remaining binding [%]": 91}
{"Compound": "N[C@H]1CCN(c2nccc(-c3cnn4ncccc34)n2)C1", "target": "BRAF V600E", "read-out": "binding", "concentration": "1 µM", "remaining binding [%]": 92}
{"Compound": "Nc1ncc2c(n1)-c1c([nH]c3ccc(C#CC4CC4)cc13)CCCC2", "target": "BRAF", "read-out": "binding", "technique": "competition with immobilised ligand", "concentration": "1 µM", "remaining binding [%]": 100}
{"Compound": "N#Cc1ccccc1CSc1nnc2c(n1)[nH]c1ccccc12", "target": "BRAF V600E", "read-out": "binding", "technique": "competition with immobilised ligand", "concentration": "10 µM", "remaining binding [%]": 100}
{"Compound": "CS(=O)(=O)N1CCCC(NC(=O)[C@H](CCC2CCCCC2)NC(=O)c2ccc(CNc3ncnc4c3nnn4-c3ccccc3)cc2)C1 (stereo partly shown)", "target": "BRAF", "read-out": "cell-free assay", "technique": "competition with immobilised ligand", "concentration": "0.1 µM", "remaining binding [%]": 81}
{"Compound": "CN(c1nccc(-c2cnn3ncccc23)n1)C1CC1", "target": "BRAF V600E", "read-out": "binding", "concentration": "1 µM", "remaining binding [%]": 100}
{"Compound": "C=CC(=O)N1CCC(C(=O)NCC(=O)N2CCN(c3nc(-c4cnc(N)nc4C(F)F)nc(N4CCOCC4)n3)CC2)CC1", "target": "BRAF", "read-out": "binding", "technique": "competition with immobilised ligand", "concentration": "1 µM", "remaining binding [%]": 92}
{"Compound": "CNC(=O)[C@@H]1CC[C@@H](n2c(-c3ccc4cnccc4c3)nc3ccc(C(=O)NCc4cccc(C(N)=O)c4)cc32)C1", "target": "BRAF V600E", "read-out": "binding", "technique": "competition with immobilised ligand", "concentration": "1 µM", "remaining binding [%]": 100}
{"Compound": "NS(=O)(=O)c1cc(NC(=O)Cc2ccccc2)ccc1Oc1cccc(Cl)c1", "target": "BRAF", "read-out": "cell-free assay", "technique": "competition with immobilised ligand", "concentration": "1 µM", "remaining binding [%]": 96}
{"Compound": "COc1cnc(Nc2cccc(S(N)(=O)=O)c2)nc1N1CCN(c2ccccc2)C(=O)C1", "target": "BRAF", "read-out": "binding", "technique": "competition with immobilised ligand", "concentration": "1 µM", "remaining binding [%]": 87}
{"Compound": "CC1CCCN1c1nccc(-c2cnn3ncccc23)n1 (stereo not shown)", "target": "BRAF V600E", "read-out": "binding", "concentration": "1 µM", "remaining binding [%]": 100}
{"Compound": "CN(C)C(=O)Cn1cc(-c2nc(C3(c4ccc(-c5cnc(N)nc5)cc4)CC3)no2)cn1", "target": "BRAF", "read-out": "cell-free assay", "technique": "competition with immobilised ligand", "concentration": "1 µM", "remaining binding [%]": 88}
{"Compound": "COc1cnc(Nc2cccc(S(N)(=O)=O)c2)nc1N1CCN(c2ccccc2)CC1", "target": "BRAF V600E", "read-out": "binding", "technique": "competition with immobilised ligand", "concentration": "1 µM", "remaining binding [%]": 82}
{"Compound": "C[C@@H]1CN(c2cc(-c3n[nH]c4ccc(OC5(C)CC5)cc34)ncn2)C[C@H](C)O1", "target": "BRAF V600E", "read-out": "cell-free assay", "technique": "competition with immobilised ligand", "concentration": "0.1 µM", "remaining binding [%]": 89}
{"Compound": "Cc1cnc(Nc2ccc(C(=O)N3CCC(N4CCCC4)CC3)cc2)nc1-c1cc2ccccc2s1", "target": "BRAF V600E", "read-out": "binding", "technique": "competition with immobilised ligand", "concentration": "1 µM", "remaining binding [%]": 32}
{"Compound": "CN(C)c1nccc(-c2cnn3ncccc23)n1", "target": "BRAF", "read-out": "binding", "concentration": "1 µM", "remaining binding [%]": 74}
{"Compound": "O=C(NCCCN1CCOCC1)c1ccc(Nc2ncc(Cl)c(-c3ccc(Cl)s3)n2)cc1", "target": "BRAF", "read-out": "binding", "technique": "competition with immobilised ligand", "concentration": "1 µM", "remaining binding [%]": 100}
{"Compound": "COc1ncc2cc3ccccc3nc2c1C#N", "target": "BRAF", "read-out": "cell-free assay", "technique": "competition with immobilised ligand", "concentration": "5 µM", "remaining binding [%]": 100}
{"Compound": "CN1CCN(c2ccc(Nc3nccc(-c4ccccc4)n3)cc2C(F)(F)F)CC1", "target": "BRAF V600E", "read-out": "binding", "concentration": "10 µM", "remaining binding [%]": 31}
{"Compound": "Cc1c(NC(=O)c2cc(C(N)=O)nc3cc(F)ccc23)c(C(F)(F)F)nn1Cc1ccc(C#N)cc1", "target": "BRAF V600E", "read-out": "cell-free assay", "technique": "competition with immobilised ligand", "concentration": "1 µM", "remaining binding [%]": 90}
{"Compound": "CCN1CCN(Cc2ccc(C(=O)Nc3ccc(C)c(Oc4ccc5c(c4)CC(=O)N5)c3)cc2C(F)(F)F)CC1", "target": "BRAF", "read-out": "binding", "technique": "competition with immobilised ligand", "concentration": "1 µM", "remaining binding [%]": 64}
{"Compound": "O=C(c1ccc(Nc2nccc(-c3cc4ccccc4s3)n2)cc1)N1CCC(N2CCCC2)CC1", "target": "BRAF", "read-out": "binding", "technique": "competition with immobilised ligand", "concentration": "1 µM", "remaining binding [%]": 38}
{"Compound": "c1cnn2ncc(-c3ccnc(N4CCC45COC5)n3)c2c1", "target": "BRAF", "read-out": "binding", "concentration": "1 µM", "remaining binding [%]": 56}
{"Compound": "O=C(c1ccc(Nc2ncc(Cl)c(-c3ccc(Cl)s3)n2)cc1)N1CCC(N2CCCC2)CC1", "target": "BRAF", "read-out": "binding", "technique": "competition with immobilised ligand", "concentration": "1 µM", "remaining binding [%]": 65}
{"Compound": "C[C@@H](c1ccc(-n2cnc3c(N)ncnc32)cc1)N1CCc2nn(C)c(Cc3ccccc3)c2C1=O", "target": "BRAF", "read-out": "binding", "technique": "competition with immobilised ligand", "concentration": "0.1 µM", "remaining binding [%]": 100}
